M5 antag – blocks acetylcholine activation of human M5 receptor; CHO-hM5 cells, Fluo-8 calcium fluorescence, ACh EC80; inhibition, % at 3 µM; 0.59% of 360,000 active; P08912;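 active means inhibition above a per-plate cutoff, the mean of that plate's test compounds plus 3 SD, cut at about 27% in these data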;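 further: 0% = acetylcholine EC80 with DMSO and 100% = DMSO without agonist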
Target sequence (P08912 whole entry, looked up): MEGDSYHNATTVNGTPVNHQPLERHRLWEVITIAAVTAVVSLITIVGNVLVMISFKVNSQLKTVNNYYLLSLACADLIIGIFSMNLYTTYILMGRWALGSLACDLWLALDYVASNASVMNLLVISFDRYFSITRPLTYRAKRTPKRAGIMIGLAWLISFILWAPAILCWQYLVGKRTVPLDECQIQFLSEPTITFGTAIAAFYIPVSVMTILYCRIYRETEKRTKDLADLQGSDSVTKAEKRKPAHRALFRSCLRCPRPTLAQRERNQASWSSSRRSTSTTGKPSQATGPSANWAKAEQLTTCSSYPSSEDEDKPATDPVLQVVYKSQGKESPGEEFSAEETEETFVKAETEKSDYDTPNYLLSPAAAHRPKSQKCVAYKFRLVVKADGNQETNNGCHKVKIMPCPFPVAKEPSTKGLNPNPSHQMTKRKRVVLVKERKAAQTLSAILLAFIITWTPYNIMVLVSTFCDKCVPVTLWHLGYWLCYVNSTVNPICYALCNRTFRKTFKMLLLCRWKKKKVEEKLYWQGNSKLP
CHRM4 PAM – positive allosteric modulators of human muscarinic M4 receptor; 0.4% of 360,000 active; CHO-K1 hM4/Gqi5, Fluo-8 calcium fluorescence, ACh EC20; 0% = ACh EC20, 100% = maximal ACh; P08173; activation, % at 3 µM;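 active means activation above its plate's cutoff, the mean activation of sample wells plus 3 SD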
M5 PAM – CHRM5 positive allosteric modulation; P08912; CHO-K1 hM5, Fluo-8 calcium, ACh EC20 PAM; 0% = ACh EC20, 100% = ACh EC100; activation, % at 3 µM; 0.3% of 360,000 active; AID 624038;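 active means activation above the run cutoff, the mean activation of all test compounds plus 3 SD, cut at about 18% in these data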
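Assay system: CHO-K1 hM5 cells / Incubation: Fluo-8 loading 80 min at 37 °C plus 30 min room temperature / Technique: Fluo-8 calcium dye fluorescence, kinetic read / Repeats: single replicate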
CHRM5 agonist – CHRM5 agonism in calcium assay | P08912 | CHO-K1 hM5 cells, Fluo-8 calcium fluorescence; 0% DMSO wells, 100% maximal acetylcholine response | activation, % at 3 µM | 0.19% of 360,000 active;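 active means activation above the run's mean over test compounds plus 3 SD, cut at about 23% in these data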;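 further: signal is peak over basal fluorescence ratio across the kinetic read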
CHRM4 antagonist – antagonists of human muscarinic M4 receptor (CHRM4) | P08173 | CHO-hM4 cells, ACh EC80, Fluo-8 calcium fluorescence | inhibition, % at 3 µM | 0.73% of 360,000 active | AID 624125;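 active means inhibition above its plate's cutoff, the mean inhibition of sample wells plus 3 SD, cut at about 27% in these data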;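 further: 0% = acetylcholine EC80 with DMSO and 100% = DMSO without agonist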
CHRM4 agonist – agonists of human muscarinic M4 receptor (CHRM4); CHO-K1 hM4/Gqi5, Fluo-8 calcium fluorescence; vehicle 0%, full acetylcholine response 100%; activation, % at 3 µM; 0.14% of 360,000 active;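 active means activation above the run mean over all test wells plus 3 SD, cut at about 32% in these data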;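 further: peak over basal fluorescence ratio per well then scaled between controls; 0% = DMSO wells and 100% = acetylcholine at EC100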
The depositor's hits bear a star; ! = not active in a repeat. Rows were chosen to be rich in hits. Some 1.8% of all compounds tested hit in one or more screens of this group.

SMILES | M5 antag | CHRM4 PAM | M5 PAM | CHRM5 agonist | CHRM4 antagonist | CHRM4 agonist
O=C1N/C(=N/c2ccccn2)SC1Cc1ccccc1 (stereo unspecified) | 1.1 | 7.0 | -1.2 | 2.7 | -1.9 | 0.0
CCc1ccc(NC(=O)C(C)OC(=O)/C=C/c2ccc(O)c(OC)c2)cc1 (stereo unspecified) | 14.4 | -9.6 | -14.8 | 34.6* | 5.7 | 27.1
Cc1ccc(C(=O)N2CCN(c3ccc(N4CCOCC4)nn3)CC2)cc1C | -1.1 | 18.2* | 9.4 | -0.5 | -3.5 | 1.3
O=C(/C=C/c1cccc(F)c1)Nc1ccc(S(=O)(=O)N2CCOCC2)cc1 | 12.0 | 11.2 | 18.8* | -3.9 | -15.1 | 2.9
O=C(O)CCC(=O)Nc1sc2c(c1C(=O)Nc1ccccc1)CCCCC2 | 17.1 | 9.1 | 10.2 | 6.8 | 39.5* | 6.5
CCNc1sc(C(=O)c2cccs2)c(N)c1-c1nc2ccccc2s1 | 20.7 | 1.8 | -1.6 | 1.9 | 38.0* | 3.2
O=C(CSc1ccc(Cl)cc1)OCC(=O)N1CCN(c2ccccc2)CC1 | 1.6 | 4.1 | -4.1 | 0.1 | -16.1 | 1.9
COc1cccc(NC(=S)NNC(=O)c2c([N+](=O)[O-])c(C)nn2C)c1 | -10.3 | 33.9* | 2.6 | 3.0 | 4.0 | 1.2
NC(=O)c1ccccc1N/C=C/C(=O)c1ccc(F)cc1 | -4.9 | 2.1 | 2.0 | -6.7 | -18.9 | 1.6
Cc1ccc(NC(=O)[C@H](C)NC(=O)C2CCN(C(=O)[C@@H](NC(=O)OC(C)(C)C)C(C)C)CC2)cc1 | -2.2 | 17.3* | 0.0 | -5.0 | -1.4 | -1.2
CC1CNCCN1S(=O)(=O)c1cccc2cnccc12 (stereo unspecified) | 3.7 | -1.5 | -19.1 | 51.6*! | -5.3 | 6.5
Cn1nc(C(=O)NCc2cccnc2)c2ccccc2c1=O | 11.9 | 7.1 | 19.7* | 0.0 | -9.3 | 0.5
COc1cccc(N2CCN(c3ccc([N+](=O)[O-])cn3)CC2)c1 | 21.7 | 17.3* | 11.2 | -0.8 | -1.2 | 0.8
OC(COCc1ccc2c(c1)OCO2)CN1CCCCC1 (stereo unspecified) | 0.1 | 3.8 | 5.6 | -3.2 | -12.6 | 0.0
COc1cc2c(cc1OC)CN(S(=O)(=O)c1ccccc1F)CC2 | 10.5 | -4.2 | -5.1 | -2.0 | 3.9 | 2.9
COc1ccc(CCNS(=O)(=O)c2ccc3c(c2)NC(=O)CCS3)cc1OC | -6.1 | 5.9 | 20.2* | 5.7 | -15.8 | 0.5
COc1ccc(CCNC(=O)CSc2ccc3nnc(CCNC(=O)c4ccccc4)n3n2)cc1OC | 7.7 | 0.1 | -3.0 | -5.0 | 1.4 | 0.5
O=C(NC(Cc1c[nH]c2ccccc12)C(=O)N/N=C/c1ccc(Cl)cc1)c1cccs1 (stereo unspecified) | 26.9* | -11.6 | -15.4 | -1.7 | 8.0 | 12.8
CN(c1nc2nonc2nc1NC1CC1)C1CCOC1 (stereo unspecified) | -16.2 | 3.8 | -4.2 | -2.3 | -11.4 | 0.7
COc1ccc(C(=O)NNC(=S)NC(=O)c2cccnc2)cc1 | 14.9 | 0.4 | -8.9 | -2.5 | 2.4 | 0.2
COc1ccc(OC)c(Nc2nc(NCCCN(C)C)nc(N)c2[N+](=O)[O-])c1 | 10.1 | -3.4 | -5.8 | 0.9 | 1.8 | 2.7
O=C1CCCN1CCCNS(=O)(=O)c1cccs1 | 6.7 | 3.8 | -1.2 | -1.2 | 12.8 | 1.3
CCCSc1nc(C)c(CC(=O)O)c(=O)[nH]1 | -4.9 | 28.1* | 10.0 | 1.1 | 1.7 | 0.5
Cc1ccc(-c2c(C(=O)N/N=C/c3cccs3)nnn2-c2nonc2N)cc1 | -4.0 | 4.0 | 5.3 | 17.5 | -3.4 | 4.5
O=C1c2cccc3c(N4CCCCC4)ccc(c23)C(=O)N1c1ccccc1O | 34.5* | -17.1 | -19.8 | 27.8* | 34.7* | 39.2*
O=C(Nc1cccc(Cl)c1)Nc1nc(-c2ccc(Cl)cc2)cs1 | 22.7 | 0.0 | -15.0 | 5.0 | 23.6 | 9.8
CCC(=O)Nc1cc(C(C)(C)C)ccc1C(C)=O | 2.5 | 1.7 | -3.4 | -0.5 | 3.5 | -0.6
COc1ccc(CCNC(=O)C2CC2)cc1OC | 6.5 | 0.1 | -0.2 | 3.2 | -4.9 | -0.1

Compound activity (PubChem)
